# RGS4 block – inhibitors of human RGS4. HEK293 M3R/RGS4 inducible, Fluo-4 calcium flux; stronger effect = higher value; triggered by carbachol at its EC20. B-score at 10 µM. 0.45% of 310,000 active;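 active means B-score, a plate-corrected calcium signal, over three deviations above library mean, with baseline fluorescence within five deviations of library mean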;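 further: RGS4 expression induced by doxycycline in cells with stable M3 receptor; B-score is computed from the integrated fluorescence ratio over baseline after carbachol; higher B-score means a larger calcium signal and so more RGS4 inhibition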
# Target sequence (P49798 whole entry, looked up): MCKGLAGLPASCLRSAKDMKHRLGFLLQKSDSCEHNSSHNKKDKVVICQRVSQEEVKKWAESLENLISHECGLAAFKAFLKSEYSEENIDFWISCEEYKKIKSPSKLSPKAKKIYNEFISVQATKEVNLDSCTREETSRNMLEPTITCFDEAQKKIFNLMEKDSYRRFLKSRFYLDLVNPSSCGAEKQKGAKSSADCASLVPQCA
# MrgX1 agonist – agonists of human MrgX1 receptor; Q96LB2; MrgX1-HEK293 cells, Fluo-4 calcium fluorescence, agonist mode; stronger effect = higher value; B-score at 10 µM; 0.44% of 310,000 active; AID 588627;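 active means calcium response B-score plate-corrected fluorescence ratio at least 3 library SD, with starting fluorescence B-score inside 5 SD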
# Target sequence (Q96LB2 whole entry, looked up): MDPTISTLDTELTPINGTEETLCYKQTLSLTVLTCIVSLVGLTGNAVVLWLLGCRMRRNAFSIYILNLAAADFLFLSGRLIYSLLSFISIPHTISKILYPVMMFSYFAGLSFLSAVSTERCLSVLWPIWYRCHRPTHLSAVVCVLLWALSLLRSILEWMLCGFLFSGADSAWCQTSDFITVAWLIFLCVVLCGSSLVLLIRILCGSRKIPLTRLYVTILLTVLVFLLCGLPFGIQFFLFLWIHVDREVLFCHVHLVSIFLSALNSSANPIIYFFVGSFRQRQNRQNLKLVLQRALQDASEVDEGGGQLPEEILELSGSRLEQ
#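 Test system: HEK293 cells stably expressing human MrgX1 receptor; Input: fifteen thousand cells per well; Dosing: compound delivered in addition one of three; Schedule: overnight seeding, then 1 h dark dye loading; Technique: Fluo-4 NW calcium fluorescence; Measure: B-scored fluorescence response ratio; Controls: positive and negative controls per plate.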
# RGS4 pot – potentiators or activators of RGS4. B-score at 10 µM. AID 463111. 0.92% of 310,000 active. HEK293 M3R/inducible RGS4, carbachol calcium flux Fluo4; stronger effect = lower value;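 active means B-score of the integrated calcium signal more than 4 SD below the library mean, with starting fluorescence not abnormally high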;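 further: negative B-score means reduced calcium response which marks RGS4 activation or potentiation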
#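 Reagent: ECmax carbachol challenge; Test system: M3R-expressing HEK293 line, RGS4 induced by doxycycline; Schedule: overnight RGS4 induction, 30 min dye load 37 °C, 20 min compound RT; Detection: calcium dye Fluo4 fluorescence; Read-out: Agonist-evoked peak-minus-minimum fluorescence over baseline, integrated ratio, B score.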
# MrgX1 PAM – allosterically activates human MrgX1 receptor signaling; Q96LB2; AID 588675; MrgX1-HEK293, Fluo-4 calcium flux, FDSS; stronger effect = higher value; 0.63% of 310,000 active; B-score at 10 µM;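 active means plate-corrected calcium response at least 3 library SD above typical, normal starting fluorescence, not activating the receptor alone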;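 further: compound read alongside a low EC10 to EC30 dose of BAM8-22 agonist; peak minus trough fluorescence over baseline measured at the second addition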
# MrgX1 antagonist – antagonists of human MrgX1 receptor. 1.3% of 310,000 active. MRGX1-HEK293 calcium flux, Fluo-4, BAM8-22 antagonism; stronger effect = lower value. B-score at 10 µM. AID 588676. Q96LB2;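 active means calcium-response B-score plate-corrected more than 3 library SD below zero, starting fluorescence within 5 deviations, no agonist response on first addition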;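 further: peak minus trough fluorescence over baseline after final BAM8-22 challenge near maximal dose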
# RGS4 inh valid – RGS4 inhibitor validation | HEK293 M3R/RGS4, carbachol calcium Fluo-4 fluorescence; carbachol added at its EC20; 0 = buffer wells, 100 = carbachol control | calcium response, % at 10 µM | shares compounds with RGS4 block | 65% of 1,700 active;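 active means duplicate-averaged calcium response above the buffer-only control mean plus 5 SD of those controls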;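 further: integrated fluorescence ratio F max minus min over baseline F0; higher response in RGS4-induced cells means RGS4 inhibition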
# M3R Ca ctr – counter-screen for RGS4 inhibitors: effect in non-induced cells. shares compounds with RGS4 block. HEK293 M3R non-induced, carbachol calcium Fluo-4; submaximal (EC20) carbachol stimulus; buffer wells 0%, carbachol control wells 100%. activity (percent), % at 10 µM. 20% of 1,900 active. AID 493000; call rule not given here;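 further: RGS4 induction absent so cells express M3R without RGS4; higher means more calcium signal and flags a non-specific hit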
# M3R basal Ca ctr – second RGS4 inhibitor counter-screen in uninduced cells lacking carbachol; 22% of 1,900 active; calcium response (agonist-mode artifact), % at 10 µM; shares compounds with RGS4 block; AID 493001; HEK293 M3R/RGS4 non-induced, Fluo-4 calcium, no carbachol; normalised: buffer wells 0%, carbachol wells 100%;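 active means duplicate-averaged calcium rise in uninduced cells above buffer wells' mean plus 5 SD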
# Starred values were filed as active, the others as inactive; i = inactive; · = not tested or not shown. An excerpt weighted towards active compounds, which were near 3.5% of everything screened.
SMILES,RGS4 block,MrgX1 agonist,RGS4 pot,MrgX1 PAM,MrgX1 antagonist,RGS4 inh valid,M3R Ca ctr,M3R basal Ca ctr
CCOC(=O)n1c(O)c(N=NC(N)=S)c2cc(C)ccc21,i,i,i,i,i,·,·,·
N#Cc1c(N)nc2c(c1-c1ccccc1)CCCC2,i,i,i,i,i,·,·,·
CCc1cc(SC#N)cc(CC)c1NC(=O)CCl,i,i,i,i,i,·,·,·
COc1ccc(/C=C/CN2CCC(n3nccc3NC(=O)C3CCCC3)CC2)cc1,i,i,i,i,i,·,·,·
C/C(=N/Nc1ccc([N+](=O)[O-])cc1)c1ccc(C)cc1C,i,i,i,i,i,·,·,·
CCOc1ccc(/C=N/OCC(=O)Nc2cc(S(=O)(=O)N3CCOCC3)ccc2OC)cc1,i,i,i,i,i,·,·,·
CC1CCCCN1Cc1c(O)ccc2c(=O)c(-c3nc4ccccc4s3)c(N)oc12 (stereo unspecified),11.5*,i,i,i,i,10.5%*,i,i
COC(=O)Cc1[nH]nc2c1C1(C(=O)N(Cc3ccccc3)c3ccccc31)C(C#N)=C(N)O2 (stereo unspecified),i,i,i,i,i,·,i,i
COc1ccc(/C=C/C(=O)c2ccc([N+](=O)[O-])o2)cc1OC,i,i,i,i,i,·,i,i
Cc1cccc(C)c1N(CC(O)Cn1c2ccccc2c2ccccc21)S(C)(=O)=O (stereo unspecified),7.22*,i,i,i,i,19.0%*,i,i
O=C(CC1C(=O)NCCN1C/C=C/c1ccccc1)NCCCC1CCCC1 (stereo unspecified),i,i,i,i,i,·,·,·
COc1ccc(C)cc1NCc1ccc(OC)c(C)c1OC,i,i,i,i,i,·,·,·
Cc1nc(-c2ccccc2)sc1C(=O)/C=C/c1ccc(Cl)cc1,11.5*,i,i,i,i,7.5%*,29.5%*,16.0%*
N#Cc1ccccc1Cn1cc(/C=C/[N+](=O)[O-])c2ccccc21,36.2*,i,i,i,i,186.5%*,i,52.0%*
Cc1cc(C)c2nc(NNC(=O)c3ccc(S(=O)(=O)N4CC(C)CC(C)C4)cc3)sc2c1 (stereo unspecified),i,i,i,i,i,·,i,i
COC(=O)CCC(=O)Nc1sc(Cc2ccccc2)c(C)c1C(N)=O,i,i,i,i,i,·,·,·
Cc1ccc(SC(CC(=O)c2ccc(F)cc2)C(=O)O)cc1 (stereo unspecified),i,i,i,i,i,·,i,i
O=C(/C=C/c1cccs1)NCc1ccc2c(c1)OCO2,i,i,i,i,i,·,·,·
COC(=O)/C(=C/c1c[nH]c2ccccc12)[N+](=O)[O-],20.6*,34.5*,i,i,i,18.5%*,35.0%*,20.0%*
O=C(CNc1ccc2ccccc2c1)N/N=C/c1cc2ccccc2nc1Cl,i,i,i,i,i,·,i,i
O=C(N/N=C/c1cc(Cl)cc([N+](=O)[O-])c1O)NC12CC3CC(CC(C3)C1)C2,9.14*,i,i,i,i,11.5%*,i,i
CCOC(=O)[C@@H]1[C@H]2COc3cc(OC)ccc3[C@@H]2N2C(=O)N(c3ccc(C(F)(F)F)cc3)C(=O)[C@]12C,i,i,i,i,i,·,·,·
CCn1cc(/C=C(\NC(=O)c2ccccc2Cl)C(=O)N2CCN(C)CC2)c2ccccc21,i,·,i,·,·,·,·,·
Cc1ccc(OCc2n[nH]c(=S)n2-c2ccc(Cl)cc2)cc1,i,i,i,i,i,·,·,·
COc1cccc(CN2CCN(Cc3cccc(Br)c3)CC2)c1OC,i,i,i,i,i,·,·,·
SMILES,RGS4 block,MrgX1 agonist,RGS4 pot,MrgX1 PAM,MrgX1 antagonist,RGS4 inh valid,M3R Ca ctr,M3R basal Ca ctr
C=CCNC(=O)c1c(Cl)cnn1-c1ccc(C)cc1,i,i,i,i,i,·,·,·
O=C(/C=C/c1ccc(F)cc1)Nc1ccc(S(=O)(=O)Nc2ncccn2)cc1,i,i,i,i,i,i,i,29.0%*
CCCCCCCCOC(=O)C[N+](C)(C)C/C=C(/C)Cl,i,i,i,i,i,·,·,·
N#C/C(=C/c1ccc(O)cc1)C(=O)NCc1ccc(Cl)cc1,i,i,i,i,i,i,i,i
CC(=N)c1c(O)c2ccccc2oc1=O,i,i,i,i,i,·,·,·
CC1(C)CC(=O)C(C(C#Cc2ccccc2)C2=C(O)CC(C)(C)CC2=O)=C(O)C1,8*,i,i,i,i,44.5%*,i,22.0%*
CCOc1ccccc1N1CCN(Cc2cn[nH]c2-c2ccc(F)cc2)CC1,6.78*,i,i,i,i,43.5%*,44.0%*,i
O=C(O)COc1ccc(/C=C/C(=O)c2ccc3ccccc3c2)cc1,4.82*,i,i,i,i,i,i,i
COc1cc(/C=C/c2cccc[n+]2C)ccc1OCC(=O)Nc1cccc(Cl)c1,i,i,i,i,i,·,·,·
O=C(NCc1cccc(Cl)c1)c1ccc(S(=O)(=O)Nc2cccc(C(F)(F)F)c2)cc1,i,i,i,i,i,i,i,i
CCn1c2ccccc2c2cc(C3C(C#N)=C(N)Oc4n[nH]c(COC)c43)ccc21 (stereo unspecified),25.2*,i,i,i,i,39.0%*,33.5%*,i
O=C(O)c1ccc2c(c1)C(=O)N(c1cccc(C(=O)/C=C/c3ccccc3)c1)C2=O,14.6*,i,i,i,i,68.0%*,i,i
O=C(CCN1CCOCC1)c1ccc(Br)cc1,8.41*,i,i,i,i,29.0%*,i,15.5%*

# Screening data from PubChem BioAssay.
